Test [1] has as its target T1, 5-hydroxytryptamine receptor 1A (Rattus norvegicus, UniProt P19327).
T1 sequence (P19327 whole entry): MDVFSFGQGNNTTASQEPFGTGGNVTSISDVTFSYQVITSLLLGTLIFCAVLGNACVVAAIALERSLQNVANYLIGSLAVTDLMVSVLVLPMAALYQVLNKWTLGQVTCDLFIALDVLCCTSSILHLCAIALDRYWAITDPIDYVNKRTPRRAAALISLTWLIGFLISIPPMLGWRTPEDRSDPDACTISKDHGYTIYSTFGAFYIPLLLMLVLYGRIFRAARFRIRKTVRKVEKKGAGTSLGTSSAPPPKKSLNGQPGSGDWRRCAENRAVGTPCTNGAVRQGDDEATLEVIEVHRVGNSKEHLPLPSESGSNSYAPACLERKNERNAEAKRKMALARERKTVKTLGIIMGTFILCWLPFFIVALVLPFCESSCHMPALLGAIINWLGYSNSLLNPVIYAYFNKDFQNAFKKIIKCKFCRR
Briefly: Displacement of [3H]-8-OH-DPAT from serotonin 5-HT1A receptor in Sprague-Dawley rat brain cortex homogenates incubated for 30 mins by liquid scintillation spectrometry. (In general: In a radioligand displacement assay an active substance lowers the binding of a labelled ligand.)

The target of test [2] is 5-hydroxytryptamine receptor 2A (Rattus norvegicus) (UniProt P14842). Briefly: Antagonist activity at 5-HT2A receptor in Sprague-Dawley rat ielum assessed as reduction in 5-HT-evoked contraction relative to control. It counts as functional.
Sequence of 5-hydroxytryptamine receptor 2A (Rattus norvegicus) (P14842 whole entry): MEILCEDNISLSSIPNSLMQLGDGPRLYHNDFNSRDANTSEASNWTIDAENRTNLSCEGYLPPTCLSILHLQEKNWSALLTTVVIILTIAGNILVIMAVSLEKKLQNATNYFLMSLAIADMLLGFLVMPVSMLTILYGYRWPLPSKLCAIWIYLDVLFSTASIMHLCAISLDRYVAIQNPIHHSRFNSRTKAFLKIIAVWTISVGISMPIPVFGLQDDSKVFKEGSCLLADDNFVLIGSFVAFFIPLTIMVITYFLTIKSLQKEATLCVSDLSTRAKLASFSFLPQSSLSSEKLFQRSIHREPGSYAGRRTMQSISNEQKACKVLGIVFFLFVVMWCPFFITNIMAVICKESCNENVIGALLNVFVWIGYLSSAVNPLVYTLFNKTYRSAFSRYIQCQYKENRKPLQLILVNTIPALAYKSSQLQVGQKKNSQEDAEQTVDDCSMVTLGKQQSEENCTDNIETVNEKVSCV
Test [3] has the same target. In words: Agonist activity at 5-HT2A receptor in Sprague-Dawley rat ileum assessed as induction of contraction. It counts as functional.
Test [4] addresses T2, 5-hydroxytryptamine receptor 2C (Rattus norvegicus, UniProt P08909).
T2 sequence (P08909 whole entry): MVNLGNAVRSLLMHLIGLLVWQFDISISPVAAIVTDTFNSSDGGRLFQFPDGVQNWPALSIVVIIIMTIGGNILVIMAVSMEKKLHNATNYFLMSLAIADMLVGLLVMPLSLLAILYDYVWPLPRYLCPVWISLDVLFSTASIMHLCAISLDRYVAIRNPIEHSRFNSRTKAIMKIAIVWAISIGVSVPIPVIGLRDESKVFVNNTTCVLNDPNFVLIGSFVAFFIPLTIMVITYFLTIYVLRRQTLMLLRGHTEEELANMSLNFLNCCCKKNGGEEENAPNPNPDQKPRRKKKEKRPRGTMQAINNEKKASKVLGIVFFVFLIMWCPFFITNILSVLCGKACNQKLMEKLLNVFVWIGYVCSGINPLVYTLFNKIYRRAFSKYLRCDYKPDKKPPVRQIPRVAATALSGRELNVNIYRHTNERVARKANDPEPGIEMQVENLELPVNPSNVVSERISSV
In words: Displacement of [3H]mesulergine from serotonin 5-HT2C receptor in Sprague-Dawley rat brain cortex homogenates incubated for 15 mins by liquid scintillation spectrometry.

Test [5] concerns the target T3, 5-hydroxytryptamine receptor 2A (Rattus norvegicus, UniProt P14842). In words: Displacement of [3H]ketanserin from serotonin 5-HT2A receptor in Sprague-Dawley rat brain cortex homogenates incubated for 15 mins by liquid scintillation spectrometry.
The target of test [6] is T3, 5-hydroxytryptamine receptor 2A. Briefly: Antagonist activity at 5-HT2A receptor in Sprague-Dawley rat ielum assessed as reduction in 5-HT-evoked contraction. The test is classed as functional. Put shortly:
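Ileum segments from CO2-asphyxiated rats, longitudinal contractions recorded isotonically (0.5 g load) in 20 mL Krebs at 37°C gassed with 95% O2/5% CO2; 60 min equilibration, then three additions of 5-HT (10^-5 M) for stable control contractions. Compounds dissolved in DMSO (<0.01%), 10 min contact per concentration. IC50 (50% inhibition of 5-HT contraction) and Emax derived by curve fitting; mean (SEM).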

For test [7], the target named is 5-hydroxytryptamine receptor 2A (Rattus norvegicus) (UniProt P14842). As to conditions: Sprague-Dawley, 0.3 uM.
Test [8] has the same target. The settings on record: Sprague-Dawley, 0.1 uM.
For test [9] the target is unchanged. Briefly: Antagonist activity at 5-HT2A receptor in Sprague-Dawley rat ielum assessed as reduction in 5-HT-evoked contraction at 10 uM.
The subject of test [10] is Mus musculus. In words: Anxiolytic-like activity in Swiss albino mouse assessed as increase in time spent in open arms at 5 mg/kg measured for 5 mins test period by elevated plus maze test. It counts as functional, organism-based. Put shortly: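 Male Swiss albino mice (18-24 g) were tested in the elevated plus-maze by Lister's method. The reference drug was diluted in saline and given ip (10 ml/kg). Time in open arms was recorded. Results are mean ± SEM, analysed by one-way ANOVA and post hoc test, with the observer blind to treatment.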

Test [11] relates to Mus musculus. Briefly: Antidepressant-like activity in Swiss albino mouse assessed as reduction in immobility time at 20 mg/kg, ip dosed 1 hr before test by forced swimming test. The test is classed as functional, organism-based. Put shortly: (§1)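 Male Swiss albino mice (18-24 g). The reference drug was diluted in saline and given ip (10 ml/kg) 1 h before testing. Each mouse swam for 6 min in a cylinder (25 cm high, 10 cm diameter) holding 10 cm of water at 23-25°C. Immobility was timed over the last 4 min. Data are mean ± SEM, analysed by one-way ANOVA with Dunnett's test.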

For test [12], the system named is Mus musculus. In words: Antidepressant-like activity in Swiss albino mouse assessed as reduction in immobility time at 15 mg/kg, ip dosed 1 hr before test by forced swimming test. The test is classed as functional, organism-based. Put shortly:
as §1

Consider 19 molecules from ChEMBL document CHEMBL4177580, “New 5-HT1A, 5HT2A and 5HT2C receptor ligands containing a picolinic nucleus: Synthesis, in vitro and in vivo pharmacological evaluation” (Bioorg Med Chem, 2017).

SMILES strings stand for the structures. Active and inactive are the calls of the source. The rule behind the calls is not given here.

T3 sequence (P14842 whole entry): as the sequence (P14842 whole entry) above

As a reminder, the Ki is a dissociation constant, usually derived from enzyme kinetics or from competition with a known ligand. Read a high Ki as weaker binding. By Emax is commonly meant the size of the effect at its maximum, as opposed to the concentration needed. The EC50 is the midpoint of the concentration-response curve. Take `O=C(NCCCN1CCN(c2ccc(Cl)c(Cl)c2)CC1)c1ccccn1`: the Ki came to 181 nM in test [1], 9.57 nM in test [4] and 90.4 nM in [5]. Further, the Emax in test [2] was 26.7%. The result in test [3] was inactive. Besides, in [6] (read-out: EC50), the EC50 is 770 nM.
Take `COc1ccccc1N1CCN(CCNC(=O)c2ccccn2)CC1`: the Ki was 599 nM in test [1], greater than 10000 nM in test [4] and 0.0224 nM in test [5]. Besides, the Emax in [2] was found to be 33.7%. The outcome in [3] was inactive. For the same molecule, in test [6] (read-out: EC50), the concentration giving a half-maximal response (EC50) worked out at 4250 nM.
For `O=C(NCCCN1CCN(C(=O)c2ccco2)CC1)c1ccccn1`, the Ki in test [1] and in test [4] was greater than 10000 nM each time. The Emax in test [2] amounted to 53.1%. The outcome in [3] was inactive. Besides, in test [6] (read-out: EC50), the EC50 was found to be 777 nM.
For `O=C(NCCCN1CCN(Cc2ccc3c(c2)OCO3)CC1)c1ccccn1`, the Ki in test [1] and in [4] was greater than 10000 nM throughout. Also, the Emax in test [2] is 75.5%. Also, the outcome in test [3] was inactive. The EC50 in [6] (read-out: EC50) turned out to be 6480 nM.
For the molecule `O=C(NCCN1CCN(c2ccccc2)CC1)c1ccccn1`, the Ki is 161 nM in test [1], greater than 10000 nM in [4] and 53.2 nM in [5]. The EC50 result in [6] is “Not Active”.
In the case of `COc1ccc(N2CCN(CCNC(=O)c3ccccn3)CC2)cc1`, the Ki in test [1] was 138 nM; in test [4], greater than 10000 nM; in [5], 9.33 nM. In addition, in [6], the EC50 result is recorded as “Not Active”.
With `O=C(NCCCN1CCN(C(c2ccc(F)cc2)c2ccc(F)cc2)CC1)c1ccccn1`, the maximal response (Emax) in test [2] came to 68.4%. For the same molecule, the result in test [3] was inactive. In addition, the EC50 in test [6] (read-out: EC50) is 2040 nM.
Consider `NC1=N[C@H](O)[C@H]2[C@H]3O[C@]4(O)O[C@@H]([C@H](O)[C@@]2(N1)[C@@H]4O)[C@]3(O)CO`, for which the inhibition result in test [7] was “inactive”.
`O=C(c1ccc(F)cc1)C1CCN(CCn2c(=O)[nH]c3ccccc3c2=O)CC1`: in test [8], the inhibition result is “Active”.
In the case of `Cc1ccc(N(CC2=NCCN2)c2cccc(O)c2)cc1`, the inhibition entry in test [9] was “inactive”.
Regarding `O=C(NCCN1CCN(c2cccc(C(F)(F)F)c2)CC1)c1ccccn1`, in test [2], the Emax was determined as 48.4%. The result in test [3] was inactive. Also, in test [6] (read-out: EC50), the EC50 was determined as 161 nM.
`O=C(NCCCN1CCN(c2ncccn2)CC1)c1ccccn1`: the values for the Ki in [1], in test [4] and in test [5] were 500 nM, greater than 10000 nM and 16.8 nM, respectively. The Emax in [2] was found to be 32.1%. Moreover, the result in test [3] was inactive. In test [6] (read-out: EC50), the EC50 stood at 828 nM.
Take `O=C1CC2(CCCC2)CC(=O)N1CCCCN1CCN(c2ncccn2)CC1`: the result in the test with Mus musculus [10] was Active.
With `CN1[C@@H]2CC[C@H]1C[C@@H](OC(=O)C(CO)c1ccccc1)C2` (stereo partly specified), in test [9], the inhibition result was “inactive”.
Consider `CNCCC(Oc1ccc(C(F)(F)F)cc1)c1ccccc1` (stereo unspecified), for which the result in the test with Mus musculus [11] and with Mus musculus [12] was Active.
Turning to `CCOc1ccccc1N1CCN(CCCNC(=O)c2ccccn2)CC1`, the Ki in test [1] stood at 85.6 nM; in test [4], 80 nM; in test [5] it was 119 nM.
Taken in the same sequence, the figures for `COc1ccccc1N1CCN(CCCNC(=O)c2ccccn2)CC1` were 40.1 nM, 128 nM and greater than 10000 nM.
Take `O=C(NCCCN1CCN(c2ccccc2)CC1)c1ccccn1`: the Ki in [1] came to 104 nM; in [4] it was 111 nM; in [5], 277 nM.
Consider `O=C(NCCCN1CCN(c2cccc(Cl)c2)CC1)c1ccccn1`, for which the inhibition constant Ki in test [1] is 59.5 nM; in [4], 101 nM; in test [5], 80.7 nM.
